Article PMC4281708 (Cancer research, 2012)
Substitutions are numbered along the chain they refer to. “Also recorded” adds a separate entry of the source. Like-named read-outs stand apart in the source and are kept apart here.

How the values were obtained:
[1] = system: PSA and TMPRSS2 mRNA expression in LNCaP cells; test: Quantitative RT-PCR of AR-regulated genes, LNCaP; assay type: cell-based, human
Procedure, shortened: (§1)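 Cells held 24 h in phenol red-free medium with charcoal-stripped serum, then treated 5 h with test compound (0.1–10 µM) or 0.1nM R1881. After RNA extraction and cDNA synthesis, SYBR Green qPCR for PSA and TMPRSS2 used 50ng cDNA per reaction, each sample run in duplicate. Normalised to actin and GAPDH, relative to a reference sample (2^-ΔΔCt). 3 independent experiments, mean ± SEM.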

VCaP cells = test: Cell viability; assay type: cell-based, human; conditions: for growth inhibition of VCaP cells stimulated by spironolactone: 0.1, 1 or 5μM abiraterone, 10μM bicalutamide or 10μM MDV3100, 7 days; for proliferation of VCaP (WT-AR): 1 and 10μM, CSS, 7 days
LNCaP cells = test: Cell viability; assay type: cell-based, human; conditions: for growth inhibition of LNCaP cells stimulated by eplerenone / growth inhibition of LNCaP cells stimulated by spironolactone: 0.1, 1 or 5μM abiraterone, 10μM bicalutamide or 10μM MDV3100, 7 days; for proliferation of hormone-stripped LNCaP (T877A-AR): 1 and 10μM, CSS, 7 days
PC-3 = test: Cell proliferation, PC-3; assay type: cell-based, human; conditions: AR-negative prostate cancer cell line
[2] = system: WT or mutant human AR (T877A, G142V, P533S, T575A, H874Y, R629Q); test: GRE2-TATA-Luc reporter assay in COS-7 cells co-transfected with AR; assay type: cell-based
WT-AR = biological target: T1, WT-AR (Homo sapiens, UniProt P10275); test: cell-based; assay type: binding
T1 sequence (P10275 1-920): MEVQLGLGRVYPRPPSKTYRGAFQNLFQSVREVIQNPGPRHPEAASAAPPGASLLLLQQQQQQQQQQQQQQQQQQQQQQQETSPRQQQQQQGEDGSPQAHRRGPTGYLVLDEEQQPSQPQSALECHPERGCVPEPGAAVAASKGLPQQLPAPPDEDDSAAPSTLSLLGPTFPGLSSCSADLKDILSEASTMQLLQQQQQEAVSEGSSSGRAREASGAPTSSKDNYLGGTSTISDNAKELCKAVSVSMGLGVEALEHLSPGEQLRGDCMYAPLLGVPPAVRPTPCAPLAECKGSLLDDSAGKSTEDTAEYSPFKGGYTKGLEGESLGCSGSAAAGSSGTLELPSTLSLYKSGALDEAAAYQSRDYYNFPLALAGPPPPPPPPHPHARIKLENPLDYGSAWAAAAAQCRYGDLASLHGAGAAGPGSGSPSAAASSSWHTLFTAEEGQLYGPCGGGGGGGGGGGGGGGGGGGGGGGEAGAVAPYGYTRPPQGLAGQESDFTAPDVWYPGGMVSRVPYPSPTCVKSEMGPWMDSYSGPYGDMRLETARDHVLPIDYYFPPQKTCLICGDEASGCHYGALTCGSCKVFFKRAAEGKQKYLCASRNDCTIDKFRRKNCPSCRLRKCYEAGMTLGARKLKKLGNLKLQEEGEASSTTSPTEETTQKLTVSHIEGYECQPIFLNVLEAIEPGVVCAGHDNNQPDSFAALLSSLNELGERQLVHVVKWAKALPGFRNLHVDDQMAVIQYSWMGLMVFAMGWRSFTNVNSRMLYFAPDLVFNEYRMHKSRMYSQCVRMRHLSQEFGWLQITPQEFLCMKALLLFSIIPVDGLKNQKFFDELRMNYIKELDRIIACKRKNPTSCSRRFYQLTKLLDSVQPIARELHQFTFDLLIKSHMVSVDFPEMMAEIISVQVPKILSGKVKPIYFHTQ

AR = conditions: cited from earlier work
[3] = system: castration-resistant prostate cancer (CRPC); conditions: 1000mg abiraterone daily ref 1, 2; cited from earlier work
DU145 = test: Cell proliferation, DU145; assay type: cell-based, human; conditions: AR-negative prostate cancer cell line
[4] = system: WT or mutant AR (T877A, D879G, W741C, M749L, R629Q); test: ARE3-luciferase reporter assay in PC-3 cells, WT and mutant AR panel; assay type: cell-based, human
T877A-AR [5] = biological target: T2, T877A-AR (Homo sapiens, UniProt P10275, T878A); test: cell-based; assay type: binding
T2 sequence (P10275 1-920 T878A): T1 sequence (P10275 1-920) with T878A

LNCaP (T877A-AR) = biological target: T3, LNCaP (T877A-AR) (Homo sapiens, UniProt P10275, T878A); test: cell-based; assay type: binding
T3 sequence (P10275 1-920 T878A): T1 sequence (P10275 1-920) with T878A

T877A-AR [6] = biological target: T2, T877A-AR; assay type: cell-based
Solubility in cell media = assay type: physicochemical; conditions: plasma or biological fluid, kinetic from dmso stock
[7] = patients ref 2; cited from earlier work
W741C-AR = test: PSA-ARE3-luc luciferase reporter assay in transfected PC-3 cells, W741C-AR; assay type: cell-based, human
wild-type (WT)-AR [8] = test: PSA-ARE3-luc luciferase reporter assay in transfected PC-3 cells, WT-AR; assay type: cell-based, human; conditions: compared to R1881
wild-type (WT)-AR [9] = conditions: cited from earlier work
D879G-AR = test: PSA-ARE3-luc luciferase reporter assay in transfected PC-3 cells, D879G-AR; assay type: cell-based, human; conditions: compared to R1881
Procedure, shortened: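 Human AR expression plasmid carrying the mutation (confirmed by sequencing) co-transfected with PSA-ARE3-luc reporter into PC-3 cells. Cells grown 30 h in phenol red-free RPMI 1640 with 10% charcoal-stripped serum, then exposed 16 h to test compound (DMSO ≤0.2%) with R1881 as reference agonist. Luminescence read after ONE Glo. Fold change vs DMSO control; EC50 by nonlinear regression; 3 independent experiments, 16 replicates.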

[10] = 100mg eplerenone ref 6, cited from earlier work
[11] = system: PSA and TMPRSS2 mRNA expression in VCaP cells; test: Quantitative RT-PCR of AR-regulated genes, VCaP; assay type: cell-based, human; conditions: 0.1 - 10μM eplerenone, 5 hours
Procedure, shortened: as §1

CNC(=O)c1ccc(N2C(=S)N(c3ccc(C#N)c(C(F)(F)F)c3)C(=O)C2(C)C)cc1F [MDV3100]
inhibition of induction of TMPRSS2 expression by eplerenone ([1]; LNCaP, 10μM eplerenone, 10μM MDV3100, 5 hours): more significantly than bicalutamide or abiraterone | growth inhibition of VCaP cells stimulated by spironolactone (VCaP cells): more profound inhibition | growth inhibition of LNCaP cells stimulated by eplerenone (LNCaP cells): more profound inhibition | growth inhibition of LNCaP cells stimulated by spironolactone (LNCaP cells): more profound inhibition

C[C@]12CC[C@H](O)CC1=CC[C@@H]1[C@@H]2CC[C@]2(C)C(c3cccnc3)=CC[C@@H]12 [abiraterone]
inhibitory effect on proliferation of PC-3 (PC-3): No inhibitory effect was observed | inhibition of R629Q-AR ([2]; COS-7, 10nM DHT, compared with PC-3 ARE3-luciferase assay): Higher concentrations of abiraterone were required | inhibition of WT-AR, T877A-AR, G142V-AR, P533S-AR, T575A-AR and H874Y-AR ([2]; COS-7, activated by 10nM DHT for 24 hours, 0.1 - 5μM): dose-proportional inhibition | EC50 (WT-AR): 13.4 µM | binding to the AR (AR): failed to identify binding | effect on AR levels (AR): dose-dependent decrease in AR levels | objective tumor responses, CRPC patients [3]: up to 60% | regulation of PSA and TMPRSS2 in LNCaP cells treated with abiraterone ([1]; 5μM abiraterone, 0.1nM R1881, 5 hours): down-regulation | inhibitory effect on proliferation of DU145 (DU145): No inhibitory effect was observed | inhibition of stimulated WT and mutant AR activity ([4]; 0.1nM R1881, 16 hours): dose-proportional inhibition | AR inhibition ([4]; 1μM abiraterone): up to 32% | increase in reporter-luciferase activity (agonistic activity) with WT-AR or any mutation tested ([4]; doses up to 25μM): did not observe an increase in reporter-luciferase activity; also recorded: no agonistic activity was observed | EC50 (T877A-AR [5]): 7.9 µM | growth inhibition of VCaP cells stimulated by spironolactone (VCaP cells): dose-proportional growth inhibition | doses with significant inhibition of proliferation of VCaP (VCaP cells; CSS with 0.1nM R1881, 7 days): ≥ 5 µM | growth inhibition of LNCaP cells stimulated by eplerenone (LNCaP cells): dose-proportional growth inhibition | growth inhibition of LNCaP cells stimulated by spironolactone (LNCaP cells): dose-proportional growth inhibition | doses with significant inhibition of proliferation of LNCaP (LNCaP cells; CSS with 0.1nM R1881, 7 days): ≥ 5 µM | EC50 (LNCaP (T877A-AR)): 2.6 µM | inhibition of activation of T877A-AR by 1μM eplerenone (T877A-AR [6]): significantly inhibited | solubility (Solubility in cell media): > 25 µM | doses safely tolerated [7]: at least 2000 mg daily

CC(O)(CS(=O)(=O)c1ccc(F)cc1)C(=O)Nc1ccc(C#N)c(C(F)(F)F)c1 (stereo not shown) [bicalutamide]
activation of W741C-AR (W741C-AR): activated

C[C@@H]1C[C@H]2[C@@H]3CCC4=CC(=O)C=C[C@]4(C)[C@@]3(F)[C@@H](O)C[C@]2(C)[C@@]1(O)C(=O)CO [dexamethasone]
activation of WT-AR (wild-type (WT)-AR [8]): do not activate

COC(=O)[C@@H]1CC2=CC(=O)CC[C@]2(C)[C@@]23O[C@@H]2C[C@@]2(C)[C@@H](CC[C@@]24CCC(=O)O4)[C@H]13 [eplerenone]
binding and activation of wild-type (WT)-AR (wild-type (WT)-AR [9]): did not bind and activate | expression of PSA and TMPRSS2 in LNCaP ([1]; 0.1 - 10μM eplerenone, 5 hours): significantly increased expression | proliferation of VCaP (WT-AR) (VCaP cells): only spironolactone increased the proliferation | proliferation of hormone-stripped LNCaP (T877A-AR) (LNCaP cells): increased proliferation | activation of D879G-AR (D879G-AR): does not activate | activation of W741C-AR (W741C-AR): does not activate | activation of WT-AR (wild-type (WT)-AR [8]): does not activate | Cmax [10]: 1720 ± 280 ng/mL | Cmax ([10]; read-out: Cmax (equivalent)): 4.2 µM | expression of PSA and TMPRSS2 in VCaP [11]: not in VCaP

C[C@]12C=CC(=O)C=C1CC[C@@H]1[C@@H]2C(=O)C[C@@]2(C)[C@H]1CC[C@]2(O)C(=O)CO [prednisone]
activation of WT-AR (wild-type (WT)-AR [8]): do not activate

CC(=O)S[C@@H]1CC2=CC(=O)CC[C@]2(C)[C@H]2CC[C@@]3(C)[C@@H](CC[C@@]34CCC(=O)O4)[C@H]12 [spironolactone]
proliferation of VCaP (WT-AR) (VCaP cells): increased the proliferation | proliferation of hormone-stripped LNCaP (T877A-AR) (LNCaP cells): increased proliferation | activation of D879G-AR (D879G-AR): activates | activation of WT-AR (wild-type (WT)-AR [8]): activates
